Insulin prom act = TRM-6 insulin promoter activation | 130,000 tested, 0.81% active | activation, % at 2 µM | TRM-6 cells, insulin promoter eGFP reporter, imaging; plate-scaled: unstimulated 0, stimulated control 100;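 active = activation at 2 µM above a set limit, confirmed on inspection of the cell images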;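 also: share of cells whose green reporter signal exceeds an intensity cutoff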
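System: human fetal islet-derived TRM-6 cells with tamoxifen-inducible insulin promoter–eGFP reporter; input: seeding density of 1,000 cells per well; buffer or medium: Low-glucose (5.5 mM) medium with tamoxifen; incubation: compound exposure 48 h, 37 °C; measured by: high-content imaging of fixed cells with Hoechst nuclear stain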
A number is an active result; i = inactive. The entries come from a sample that favours hits as a whole.

SMILES	Insulin prom act
COc1ccc(-n2nc3c(N)n[nH]c3cc2=O)cc1	i
COc1ccc(OCc2nnc(SCC(N)=O)n2-c2ccccc2OC)cc1	160
Cc1ccc(-c2nc(NCc3ccco3)n(S(C)(=O)=O)n2)cc1	i
O=C(COC(=O)CNC(=O)c1ccccc1F)Nc1cccc(S(=O)(=O)N2CCCCCC2)c1	i
CCCNC(=O)NC(=O)CSc1nnc(C)n1N	i
COc1cc(N2CCCC2)c(OC)cc1/C=C1/NC(=S)NC1=O	i
COc1ccc(-n2c(C)cc(/C=C3\SC(=S)N(Cc4ccco4)C3=O)c2C)cc1	245
CCC(C)c1ccc2oc(-c3ccc(NC(=O)Cn4cnc5c(=O)n(C)c(=O)n(C)c54)cc3)nc2c1 (stereo unspecified)	i
CC1CCCCC1NC(=S)NC(=O)c1ccccc1Br (stereo unspecified)	i
O=C1CC(c2ccc(OCCCCCOc3ccc(C4CC(=O)NC4=O)cc3)cc2)C(=O)N1 (stereo unspecified)	i
COc1ccc(C2CC(c3ccc(Br)cc3)=NN2C(=O)c2cccnc2)cc1 (stereo unspecified)	i
COc1ccccc1C(C)NC(=O)CCOc1cccc(C)c1 (stereo unspecified)	i
Cc1onc(-c2ccccc2Cl)c1C(=O)Nc1ccccc1N1CCOCC1	81
CC(C)c1c(O)c2c(n(-c3ccccc3)c1=O)CCCC2	i
COc1cc(OC)cc(C(=O)N[C@H](C(=O)Nc2nc3c(s2)CCCC3)C(C)C)c1	i
Cc1c(C(=O)O)sc2nc3n(c(=O)c12)CCC3	i
CC1CCCC(NC(=O)COC(=O)CCSc2ccccc2)C1C (stereo unspecified)	i
CCCCCN1N=C(C)CC1=O	i
Cc1ccc(N/C=C(/C#N)c2ccsc2)cc1C	i
O=CN1CCN(C(=O)c2ccc(-c3nc4ccccc4s3)s2)CC1	i
COC(=O)CN1C(=S)N(Cc2ccccc2)C(=O)C1CC(=O)Nc1ccc(OC)cc1 (stereo unspecified)	i
O=P(COCCCCCOCP(=O)(c1ccccc1)c1ccccc1)(c1ccccc1)c1ccccc1	i
NC(=O)C1CCN(C2CC(=O)N(c3ccc(F)c(Cl)c3)C2=O)CC1 (stereo unspecified)	85.7
O=C1S/C(=C/c2ccc(N3CCOCC3)o2)C(=O)N1Cc1c(F)cccc1Cl	178
O=c1oc2ccccc2cc1-c1ccc(O)cc1O	i
SMILES	Insulin prom act
Cc1cc(C)c(OCCN2C(=O)NC(C)(C)C2=O)c(Cl)c1	i
CC(C)CCN(C(=S)Nc1cccc(F)c1)C(C)c1cccs1 (stereo unspecified)	i
CCCCNC(=S)NNC(=O)c1ccc(Br)o1	i
Cc1cc(NC(=O)CSc2nc(C3CC3)nc3sc4c(c23)CCC(C)C4)no1 (stereo unspecified)	i
Cc1cc(C)nc(SCC(=O)n2c3c(c4ccccc42)CCCC3)n1	i
COc1ccc(Br)cc1CNC(=O)C1CCN(S(=O)(=O)N2CCCCC2)CC1	169.2
CCn1c(SCC(=O)NCc2ccco2)nc2c(c1=O)SC(C)C2 (stereo unspecified)	i
CC(=O)c1cn(CC(=O)NCc2cccnc2)c2ccccc12	i
Cc1oncc1C(=O)NC1CCCCC1	i
O=C(c1cccn2c(=O)c3ccccc3nc12)N1CCN(Cc2ccc3c(c2)OCO3)CC1	i
Cc1onc(-c2ccccc2Cl)c1C(=O)Nc1cccc2nsnc12	i
Cc1cc(C)n2nc(C(=O)Nc3ccc4c(c3)OCO4)cc2n1	i
COc1cc(NC(=O)c2cc3sccc3n2C)cc(OC)c1	i
COc1ccc(/C=C2\CCCC3C2=NN(C(=O)c2scnc2C)C3c2ccc(OC)c(OC)c2)cc1OC (stereo unspecified)	i
CCC(=O)NC(=S)Nc1ccc(NC(=O)COc2ccc(Cl)cc2Cl)cc1	i
O=C(Nc1ccc2nc3n(c(=O)c2c1)CCCC3)c1cccc([N+](=O)[O-])c1	i
CC(Oc1ccccc1)C(=O)Nc1ccccc1F (stereo unspecified)	i
CCCCN(C(=O)NC(=O)Nc1c(C)cc(C)cc1C)S(C)(=O)=O	163.6
COc1ccc(CC(=O)n2nc(-c3ccccc3)nc2NCc2ccco2)cc1	641.7
N#C/C(=C/c1ccncc1)c1nc2ccccc2s1	i
CC1CCN(C(=O)C2CCN(CC(C)c3ccccc3)CC2)CC1 (stereo unspecified)	i
COP(C)(=O)c1c(C)nn(-c2ccccc2)c1C (stereo unspecified)	84
CCN(CC)CCNc1cc(C)nc2c1C(=O)C(=O)C=C2N1CCCCC1	i
Cc1c(NC(=O)c2cc3ccccc3oc2=O)c(=O)n(-c2ccccc2)n1C	i
Cc1ccc(Nc2ncnc3ccccc23)cc1	421.4
SMILES	Insulin prom act
CN1CCN(CC(=O)Nc2cc(N3CCOCC3)ccc2[N+](=O)[O-])CC1	i
S=C(Nc1ccc(Cl)cc1Cl)NC1CCCCC1	i
COc1ccc(/C=C2\NC(=S)N(CC3CCCO3)C2=O)c(OC)c1C (stereo unspecified)	i
CN(C)S(=O)(=O)c1cc(NC(=O)COC(=O)C2COc3ccccc3O2)ccc1Cl (stereo unspecified)	i
CC(C)OC(=S)N/C(=N\S(=O)(=O)c1ccccc1)c1ccccc1	i
COc1ccc(NC(=O)c2ccco2)cc1NC(=O)c1ccc(Br)o1	i
CC(C)N1CC(C(=O)Nc2nc3ccccc3s2)CC1=O (stereo unspecified)	i
O=S(=O)(/N=C(/Nc1ccccn1)c1ccccc1)c1ccccc1	196.4
CC(NC(=O)NCCCC(=O)O)(C(F)(F)F)C(F)(F)F	i
CCOc1ccc(Cc2onc3c2C(=O)CCC3)cc1OCC	i
O=C(CNC(=S)N(Cc1ccc(F)cc1)C1CCCCC1)NC1CC1	i
COc1ccc(N2CCN(C(=O)CSc3ncnc4c3cnn4-c3ccccc3C)CC2)cc1	i
CCN1C(=O)C(CC(=O)Nc2ccc(OC)cc2)N(Cc2cccs2)C1=S (stereo unspecified)	i
O=C(NCCCn1ccnc1)C(=O)NCc1ccccc1	i
CCC(=O)NC(=S)Nc1ccc(OC)cc1OC	i
COc1cc2c3nnc(-c4ccc(F)cc4)c-3cn(Cc3ccccc3F)c2cc1OC	800
Nc1nncn1C(=O)CCCN1C(=O)c2ccccc2C1=O	i
O=C(/C=C/c1ccc(Cl)cc1)N1CCN(c2ncccn2)CC1	i
CC1CCN(C(=S)NC(=O)C2CCCCC2)CC1	i
Cc1ccc(C(=O)N(CC(=O)NC2CCCCC2)c2ccccc2C)s1	i
CC(C)Cc1ccc(/C=C/C(=O)N2CCCCC2)cc1	i
O=C(Nn1c(C2CCC2)nc2ccccc2c1=O)c1cccs1	i
O=C(CCCCCN1C(=O)CCC1=O)Nc1ccc2c(c1)OCO2	475
CCOC(=O)c1c(-c2ccc(C)cc2)csc1NC(=O)/C(C#N)=C/c1ccc(O)c(OC)c1	i
CCN(CC)CCOC(=O)C12CC3CC(CC(C3)C1)C2	i
SMILES	Insulin prom act
CCOC(=O)N1CCN(C(=O)CSc2ccc(-c3ccncc3)nn2)CC1	i
CC(OC(=O)CCc1nc2ccccc2[nH]c1=O)c1ccccc1 (stereo unspecified)	471
Cn1nnnc1SCC(=O)Nc1ccccn1	92.9
CC(C(=O)c1ccccc1)n1cnc2ccccc2c1=O (stereo unspecified)	i
O=c1cc(O)c(-c2ccc(Cl)c(Cl)c2)c(Cl)[nH]1	i
COc1ccc(CCNC(=O)[C@@H](NC(N)=O)C(C)C)cc1	i
COC(=O)c1cc(C(=O)Nc2nnc(CC(C)(C)C)s2)cc([N+](=O)[O-])c1	i
O=C(COc1ccc(F)cc1)Nc1ccc(-n2cnnn2)cc1	i

Bioassay records (PubChem BioAssay)
